ChEMBL document CHEMBL4354879, “Bioisosteric Discovery of NPA101.3, a Second-Generation RET/VEGFR2 Inhibitor Optimized for Single-Agent Polypharmacology” (J Med Chem, 2020)
Calls of active or inactive are those of the source. The calls are words filed in the database; no cut-off is given here.

What was measured:
[1] = target: T1, Coiled-coil domain-containing protein 6/Tyrosine-protein kinase receptor RET (Homo sapiens) (UniProt P07949+Q16204); assay: Inhibition of CCDC6/RET in human TPC1 cells assessed as reduction in SHC phosphorylation at 0.3 to 30 nM measured after 2 hrs by Western blot analysis; format: cell-based
T1 sequence (P07949 29-1114 limits assumed): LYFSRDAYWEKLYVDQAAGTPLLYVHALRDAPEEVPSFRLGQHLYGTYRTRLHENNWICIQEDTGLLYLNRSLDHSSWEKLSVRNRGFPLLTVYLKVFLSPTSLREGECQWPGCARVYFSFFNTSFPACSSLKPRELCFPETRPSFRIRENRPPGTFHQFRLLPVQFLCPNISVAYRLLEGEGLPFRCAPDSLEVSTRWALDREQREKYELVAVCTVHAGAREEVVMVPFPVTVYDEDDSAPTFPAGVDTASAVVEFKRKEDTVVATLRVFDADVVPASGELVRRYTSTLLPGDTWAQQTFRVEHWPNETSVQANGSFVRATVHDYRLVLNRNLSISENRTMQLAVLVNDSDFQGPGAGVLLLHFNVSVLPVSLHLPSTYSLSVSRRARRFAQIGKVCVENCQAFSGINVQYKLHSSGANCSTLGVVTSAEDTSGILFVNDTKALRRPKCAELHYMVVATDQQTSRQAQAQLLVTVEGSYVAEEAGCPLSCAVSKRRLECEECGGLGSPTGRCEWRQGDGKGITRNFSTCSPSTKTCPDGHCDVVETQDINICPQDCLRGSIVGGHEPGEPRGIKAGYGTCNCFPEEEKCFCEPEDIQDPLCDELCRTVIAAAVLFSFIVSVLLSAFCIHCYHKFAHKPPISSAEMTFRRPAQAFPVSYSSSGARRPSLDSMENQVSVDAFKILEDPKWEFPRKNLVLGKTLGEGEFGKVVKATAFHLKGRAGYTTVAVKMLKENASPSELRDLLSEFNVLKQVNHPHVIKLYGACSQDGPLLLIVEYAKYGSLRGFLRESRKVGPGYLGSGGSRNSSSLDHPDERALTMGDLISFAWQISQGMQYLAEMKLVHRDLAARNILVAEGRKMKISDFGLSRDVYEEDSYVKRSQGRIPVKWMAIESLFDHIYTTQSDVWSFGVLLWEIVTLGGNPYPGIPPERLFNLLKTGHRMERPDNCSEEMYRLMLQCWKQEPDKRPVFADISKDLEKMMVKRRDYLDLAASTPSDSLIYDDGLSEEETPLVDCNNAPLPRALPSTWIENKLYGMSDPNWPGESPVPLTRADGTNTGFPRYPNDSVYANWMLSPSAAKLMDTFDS
T1 sequence (Q16204 2-474 partner limits assumed): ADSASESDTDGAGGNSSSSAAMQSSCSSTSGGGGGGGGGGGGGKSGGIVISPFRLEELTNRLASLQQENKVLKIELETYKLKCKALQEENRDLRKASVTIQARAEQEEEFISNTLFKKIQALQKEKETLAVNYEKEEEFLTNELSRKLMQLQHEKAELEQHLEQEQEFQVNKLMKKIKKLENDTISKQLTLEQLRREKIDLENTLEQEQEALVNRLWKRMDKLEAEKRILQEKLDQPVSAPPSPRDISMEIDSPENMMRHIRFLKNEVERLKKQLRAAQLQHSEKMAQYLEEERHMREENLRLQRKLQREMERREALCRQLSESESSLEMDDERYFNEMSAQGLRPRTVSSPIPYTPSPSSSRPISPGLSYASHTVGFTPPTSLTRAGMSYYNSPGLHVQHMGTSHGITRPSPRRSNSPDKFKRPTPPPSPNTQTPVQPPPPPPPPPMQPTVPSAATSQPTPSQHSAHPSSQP

BCPAP = assay: Cytotoxicity against RET deficient human BCPAP cells supplemented with fresh medium containing compound for every 2 to 3 days measured during compound dosing; format: functional, cell-based
Procedure, shortened: (§1)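 Human RET-negative lines were seeded in six-well plates at 10000 cells/well, in 5% FCS (Nthy-ori-3-1) or 10% FCS (BCPAP, 8505-C, CALU-1, A549, PC-9). Drug or vehicle was added the day after plating, with medium changed every 2–3 days. Cells were counted every 2–3 days. IC50 was fitted from the last day of the growth curves.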

[2] = target: Tyrosine-protein kinase FRK (Homo sapiens) (UniProt P42685); assay: Binding affinity to wild-type human partial length FRK (A215 to F503 residues) expressed in bacterial expression system at 100 nM by Kinomescan method relative to control
Chain of Tyrosine-protein kinase FRK (Homo sapiens) (P42685 whole entry, the tested form may be a part, canonical isoform): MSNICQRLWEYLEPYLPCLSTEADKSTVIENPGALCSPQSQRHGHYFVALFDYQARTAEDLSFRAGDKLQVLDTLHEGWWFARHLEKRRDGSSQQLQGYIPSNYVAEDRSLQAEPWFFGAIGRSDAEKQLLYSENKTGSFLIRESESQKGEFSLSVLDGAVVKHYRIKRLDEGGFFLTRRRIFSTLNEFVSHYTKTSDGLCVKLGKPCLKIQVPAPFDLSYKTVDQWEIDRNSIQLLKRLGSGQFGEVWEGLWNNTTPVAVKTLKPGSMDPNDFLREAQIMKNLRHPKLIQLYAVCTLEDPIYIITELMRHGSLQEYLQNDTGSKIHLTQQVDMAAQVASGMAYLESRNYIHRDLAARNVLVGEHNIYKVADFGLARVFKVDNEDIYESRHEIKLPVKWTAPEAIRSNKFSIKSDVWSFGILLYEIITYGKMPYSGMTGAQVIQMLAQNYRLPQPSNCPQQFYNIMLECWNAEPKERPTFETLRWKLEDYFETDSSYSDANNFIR

Mus musculus = assay: In vivo inhibition of RET isoform 9 C634R mutant transfected in mouse NIH/3T3 cells implanted BALB/c nu/nu mouse assessed as reduction in RET phosphorylation at Y905 residue in tumor at 1 mg/kg, po administered once daily via gavage for 3 days measured 3 hrs post-last dose by Western blot analysis; format: functional, organism-based
[3] = tested on: Proto-oncogene tyrosine-protein kinase receptor Ret (Homo sapiens), P07949 [C634R]; assay: Inhibition of RET […] C634R mutant (unknown origin) expressed in mouse BAF3 cells assessed as reduction in RET phosphorylation at Y1062 residue at 0.3 to 30 nM measured after 2 hrs by Western blot analysis; format: cell-based
Chain of Proto-oncogene tyrosine-protein kinase receptor Ret (Homo sapiens), P07949 [C634R] (P07949 whole entry C634R, canonical isoform): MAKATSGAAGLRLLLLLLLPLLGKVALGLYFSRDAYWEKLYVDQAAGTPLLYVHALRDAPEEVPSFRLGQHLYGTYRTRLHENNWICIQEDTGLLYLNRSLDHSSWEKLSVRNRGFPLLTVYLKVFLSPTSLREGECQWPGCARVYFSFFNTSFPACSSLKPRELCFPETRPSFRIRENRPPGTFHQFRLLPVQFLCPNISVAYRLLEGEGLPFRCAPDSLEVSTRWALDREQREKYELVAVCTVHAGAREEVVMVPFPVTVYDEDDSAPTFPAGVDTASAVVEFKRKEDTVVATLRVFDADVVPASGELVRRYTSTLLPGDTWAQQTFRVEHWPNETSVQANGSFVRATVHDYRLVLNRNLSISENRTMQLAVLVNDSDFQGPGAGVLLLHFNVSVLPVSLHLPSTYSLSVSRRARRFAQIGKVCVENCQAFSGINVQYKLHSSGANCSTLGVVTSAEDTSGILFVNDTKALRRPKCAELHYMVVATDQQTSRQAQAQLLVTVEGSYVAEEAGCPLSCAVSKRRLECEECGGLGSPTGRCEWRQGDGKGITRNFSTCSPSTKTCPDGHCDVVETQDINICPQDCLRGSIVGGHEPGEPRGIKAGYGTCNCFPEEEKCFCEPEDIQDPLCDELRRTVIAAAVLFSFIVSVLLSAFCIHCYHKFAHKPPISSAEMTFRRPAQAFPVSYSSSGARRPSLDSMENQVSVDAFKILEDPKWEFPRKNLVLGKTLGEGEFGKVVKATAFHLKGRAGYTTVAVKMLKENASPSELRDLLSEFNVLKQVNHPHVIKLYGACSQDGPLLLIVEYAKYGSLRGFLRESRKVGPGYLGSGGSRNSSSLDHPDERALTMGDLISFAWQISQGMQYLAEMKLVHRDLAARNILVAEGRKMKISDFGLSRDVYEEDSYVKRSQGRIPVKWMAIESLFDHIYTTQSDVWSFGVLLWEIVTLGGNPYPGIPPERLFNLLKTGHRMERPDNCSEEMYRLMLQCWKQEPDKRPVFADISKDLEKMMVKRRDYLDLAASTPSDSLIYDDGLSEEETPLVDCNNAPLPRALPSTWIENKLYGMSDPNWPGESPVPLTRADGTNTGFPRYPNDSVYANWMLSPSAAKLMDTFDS
Procedure, shortened: (§2)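 Ba/F3 cells stably expressing long-isoform RET-51 mutants (electroporation), cultured in RPMI/10% FCS without IL-3; RET phosphorylation read by Western blot with anti-phospho-Y905 and anti-phospho-Y1062 antibodies, ECL detection.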

[4] = Drug metabolism in BALB/c nu/nu mouse assessed as formation of demethylated metabolite at 10 mg/kg, po measured after 1 to 4 hrs by LC-MS analysis; format: ADME, organism-based; details: in vivo
[5] = tested on: Proto-oncogene tyrosine-protein kinase receptor Ret (Homo sapiens), P07949 [M918T]; assay: Inhibition of RET […] M918T mutant (unknown origin) expressed in mouse BAF3 cells assessed as reduction in RET phosphorylation at Y1062 residue at 0.3 to 30 nM measured after 2 hrs by Western blot analysis; format: cell-based; procedure, shortened: as §2
Chain of Proto-oncogene tyrosine-protein kinase receptor Ret (Homo sapiens), P07949 [M918T] (P07949 whole entry M918T): as the sequence (P07949 whole entry C634R, canonical isoform) above, with R634C, M918T counted along it

[6] = Toxicity in BALB/c nu/nu mouse assessed as change in globulin level at 10 mg/kg, po administered daily for 7 days; format: organism-based; details: in vivo, 168 h
[7] = target: Vascular endothelial growth factor receptor 2 (Homo sapiens, UniProt P35968); assay: Inhibition of recombinant human VEGFR2 expressed in HEK293 cells assessed as reduction in VEGFA-induced VEGFR2 autophosphorylation at 1 to 10 nM preincubated for 2 hrs followed by VEGFA-stimulation and measured after 15 mins by Western blot analysis; format: cell-based
Chain of Vascular endothelial growth factor receptor 2 (P35968 whole entry): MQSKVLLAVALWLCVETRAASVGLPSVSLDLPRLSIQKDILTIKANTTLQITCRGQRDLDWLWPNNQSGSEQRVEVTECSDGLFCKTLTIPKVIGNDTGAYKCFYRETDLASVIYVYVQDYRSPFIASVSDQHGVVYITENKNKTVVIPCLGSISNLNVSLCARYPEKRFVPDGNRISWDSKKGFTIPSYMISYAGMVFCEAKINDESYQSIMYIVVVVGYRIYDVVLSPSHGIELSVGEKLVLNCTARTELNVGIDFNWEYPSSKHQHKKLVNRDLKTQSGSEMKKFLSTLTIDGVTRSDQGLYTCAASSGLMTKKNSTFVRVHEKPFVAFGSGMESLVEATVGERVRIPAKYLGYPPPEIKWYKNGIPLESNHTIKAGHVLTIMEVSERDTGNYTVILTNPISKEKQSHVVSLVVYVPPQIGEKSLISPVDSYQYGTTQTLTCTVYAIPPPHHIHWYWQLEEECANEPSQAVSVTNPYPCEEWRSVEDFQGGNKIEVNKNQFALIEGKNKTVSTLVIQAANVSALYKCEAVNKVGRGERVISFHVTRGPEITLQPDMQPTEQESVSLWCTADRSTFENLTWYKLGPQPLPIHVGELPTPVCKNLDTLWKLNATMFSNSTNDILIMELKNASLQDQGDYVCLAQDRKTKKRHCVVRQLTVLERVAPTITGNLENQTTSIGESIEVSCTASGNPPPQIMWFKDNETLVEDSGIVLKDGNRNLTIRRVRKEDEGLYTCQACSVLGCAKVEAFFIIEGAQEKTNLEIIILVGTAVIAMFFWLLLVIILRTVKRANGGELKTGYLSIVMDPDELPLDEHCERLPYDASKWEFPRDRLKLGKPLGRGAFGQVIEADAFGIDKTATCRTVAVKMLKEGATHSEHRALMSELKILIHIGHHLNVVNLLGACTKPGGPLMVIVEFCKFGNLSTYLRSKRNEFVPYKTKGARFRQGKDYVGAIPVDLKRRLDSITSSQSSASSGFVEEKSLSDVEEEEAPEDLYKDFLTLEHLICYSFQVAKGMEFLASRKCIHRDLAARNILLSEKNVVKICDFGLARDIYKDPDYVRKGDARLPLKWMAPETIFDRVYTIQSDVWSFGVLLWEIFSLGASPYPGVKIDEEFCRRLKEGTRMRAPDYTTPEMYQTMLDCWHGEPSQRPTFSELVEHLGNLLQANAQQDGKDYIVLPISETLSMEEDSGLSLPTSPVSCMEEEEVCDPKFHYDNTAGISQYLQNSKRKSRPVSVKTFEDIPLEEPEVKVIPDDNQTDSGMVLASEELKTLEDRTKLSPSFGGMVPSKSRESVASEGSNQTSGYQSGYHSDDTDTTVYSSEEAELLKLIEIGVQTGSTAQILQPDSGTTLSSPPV
Procedure, shortened: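 HEK293 transiently transfected with human VEGFR2; 36 h post-transfection serum-starved 12 h, compound or vehicle 2 h, then VEGFA 100 ng/mL for 15 min; lysates blotted for phospho-VEGFR2, normalized to total VEGFR2.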

[8] = tested on: Proto-oncogene tyrosine-protein kinase receptor Ret (Homo sapiens), P07949 [C634R]; assay: Inhibition of RET […] C634R mutant (unknown origin) expressed in mouse BAF3 cells assessed as reduction in RET phosphorylation at Y905 residue at 0.3 to 30 nM measured after 2 hrs by Western blot analysis; format: cell-based; procedure, shortened: as §2
[9] = target: T2, SHC-transforming protein 1 (Homo sapiens) (UniProt P29353); assay: Effect on SHC phosphorylation in RET deficient human A549 cells at 1 to 100 nM measured after 2 hrs by western blot analysis; format: cell-based
T2 sequence (whole entry): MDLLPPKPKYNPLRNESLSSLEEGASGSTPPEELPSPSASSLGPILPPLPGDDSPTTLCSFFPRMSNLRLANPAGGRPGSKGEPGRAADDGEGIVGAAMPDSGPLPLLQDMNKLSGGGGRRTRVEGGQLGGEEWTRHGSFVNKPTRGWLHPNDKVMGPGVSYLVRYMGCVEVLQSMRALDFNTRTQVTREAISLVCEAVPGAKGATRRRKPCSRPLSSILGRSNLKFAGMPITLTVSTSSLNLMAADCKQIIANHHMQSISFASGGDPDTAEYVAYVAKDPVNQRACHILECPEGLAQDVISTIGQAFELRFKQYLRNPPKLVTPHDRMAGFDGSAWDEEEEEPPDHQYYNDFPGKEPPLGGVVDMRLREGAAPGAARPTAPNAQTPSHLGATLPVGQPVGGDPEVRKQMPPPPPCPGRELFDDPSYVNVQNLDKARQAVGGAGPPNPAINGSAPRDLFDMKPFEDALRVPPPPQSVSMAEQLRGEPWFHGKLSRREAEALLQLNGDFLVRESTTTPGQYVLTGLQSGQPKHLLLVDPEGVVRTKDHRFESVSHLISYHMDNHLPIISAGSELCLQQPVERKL

8505C [10] = assay: Cytotoxicity against RET deficient human 8505C cells supplemented with fresh medium containing compound for every 2 to 3 days measured during compound dosing; format: functional, cell-based; procedure, shortened: as §1
A549 = assay: Cytotoxicity against RET deficient human A549 cells supplemented with fresh medium containing compound for every 2 to 3 days measured during compound dosing; format: functional, cell-based; procedure, shortened: as §1
8505C [11] = assay: Effect on MAPK phosphorylation in RET deficient human 8505C cells at 1 to 100 nM measured after 2 hrs by western blot analysis; format: cell-based
[12] = target: T1, Coiled-coil domain-containing protein 6/Tyrosine-protein kinase receptor RET (Homo sapiens); assay: Inhibition of CCDC6/RET in human TPC1 cells assessed as reduction in RET phosphorylation at Y1062 residue at 0.3 to 30 nM measured after 2 hrs by Western blot analysis; format: cell-based
Homo sapiens = species: Homo sapiens; assay: Inhibition of CCDC6/RET isoform 9 (unknown origin) expressed in mouse NIH/3T3 cells assessed as reduction in RET phosphorylation at Y905 residue at 1 to 100 nM measured after 2 hrs by Western blot analysis; format: cell-based
Procedure, shortened: (§3)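 Serum-starved RAT1 (RET point mutants) or NIH3T3 (RET rearrangements) cells expressing short RET-9 isoform, treated 2 h; 50 μg total lysate immunoblotted with anti-phospho-Y1062 and anti-phospho-Y905 RET antibodies, normalized to total RET; ECL detection. Compound from 50 mM DMSO stock diluted in growth medium.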

[13] = tested on: Proto-oncogene tyrosine-protein kinase receptor Ret (Homo sapiens), P07949 [A883F]; assay: Inhibition of RET isoform 9 A883F mutant (unknown origin) expressed in rat Rat1 assessed as reduction in RET phosphorylation at Y1062 residue at 1 to 100 nM measured after 2 hrs by Western blot analysis; format: cell-based; procedure, shortened: as §3
Chain of Proto-oncogene tyrosine-protein kinase receptor Ret (Homo sapiens), P07949 [A883F] (P07949 whole entry A883F, canonical isoform): as the sequence (P07949 whole entry C634R, canonical isoform) above, with R634C, A883F counted along it

[14] = Cytotoxicity against RET deficient human Nthy-ori 3-1 cells supplemented with fresh medium containing compound for every 2 to 3 days measured during compound dosing; format: cell-based; procedure, shortened: as §1
[15] = Toxicity in BALB/c nu/nu mouse assessed as change in blood urea nitrogen level at 10 mg/kg, po administered daily for 7 days; format: organism-based; details: in vivo, 168 h
Procedure, shortened: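 Mice dosed orally with 10 mg/kg/day for 7 days; standard blood markers of organ damage measured.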

inhibition [1]: Active
Activity [2]: > 90%
inhibition [3]: Active
Drug metabolism [4]: Metabolite_Notdetected
inhibition [5]: Active
inhibition [7]: Active
inhibition [8]: Active
Activity [9]: inactive
inhibition [12]: Active
inhibition [13]: Active
SMILES: CC(C)(C)c1cc(NC(=O)Cc2ccc(-n3cnc4cc(-c5ccc(S(C)(=O)=O)cc5)ccc43)cc2)no1
IC50 (BCPAP): > 100 nM
inhibition (Mus musculus): Active
Activity [6]: Non-Toxic
IC50 (8505C [10]): > 100 nM
IC50 (A549): > 100 nM
Activity (8505C [11]): inactive
inhibition (Homo sapiens): Active
IC50 [14]: > 100 nM
Activity [15]: Non-Toxic
